pIC50, pKi: −log10 of the molar value.
What was measured:
[1] = target: Adrenergic receptor alpha-1 (Homo sapiens) (UniProt P35348+P25100+P35368); test: Selectivity ratio of alpha-1 receptor to that of NMDA was determined; format: protein assay
[2] = target: T1, Adrenergic receptor alpha-1 (Homo sapiens, UniProt P35348+P25100+P35368); test: (§1) In vitro binding affinity towards Alpha-1 adrenergic receptor by displacing [3H]prazosin radioligand; format: protein assay
T1 sequence (P35348 whole entry): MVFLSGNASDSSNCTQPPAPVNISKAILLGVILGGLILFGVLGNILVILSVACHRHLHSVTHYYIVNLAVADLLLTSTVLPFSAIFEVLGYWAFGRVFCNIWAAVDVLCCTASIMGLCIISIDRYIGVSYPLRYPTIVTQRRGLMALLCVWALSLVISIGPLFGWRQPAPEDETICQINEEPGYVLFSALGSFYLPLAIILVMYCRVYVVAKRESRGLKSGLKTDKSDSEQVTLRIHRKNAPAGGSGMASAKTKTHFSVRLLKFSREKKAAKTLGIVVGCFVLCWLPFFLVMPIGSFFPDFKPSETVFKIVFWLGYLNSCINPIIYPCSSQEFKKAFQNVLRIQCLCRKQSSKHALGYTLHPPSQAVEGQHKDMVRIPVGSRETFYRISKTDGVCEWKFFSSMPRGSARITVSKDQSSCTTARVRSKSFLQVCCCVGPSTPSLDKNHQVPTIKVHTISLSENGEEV
T1 sequence (P25100 whole entry): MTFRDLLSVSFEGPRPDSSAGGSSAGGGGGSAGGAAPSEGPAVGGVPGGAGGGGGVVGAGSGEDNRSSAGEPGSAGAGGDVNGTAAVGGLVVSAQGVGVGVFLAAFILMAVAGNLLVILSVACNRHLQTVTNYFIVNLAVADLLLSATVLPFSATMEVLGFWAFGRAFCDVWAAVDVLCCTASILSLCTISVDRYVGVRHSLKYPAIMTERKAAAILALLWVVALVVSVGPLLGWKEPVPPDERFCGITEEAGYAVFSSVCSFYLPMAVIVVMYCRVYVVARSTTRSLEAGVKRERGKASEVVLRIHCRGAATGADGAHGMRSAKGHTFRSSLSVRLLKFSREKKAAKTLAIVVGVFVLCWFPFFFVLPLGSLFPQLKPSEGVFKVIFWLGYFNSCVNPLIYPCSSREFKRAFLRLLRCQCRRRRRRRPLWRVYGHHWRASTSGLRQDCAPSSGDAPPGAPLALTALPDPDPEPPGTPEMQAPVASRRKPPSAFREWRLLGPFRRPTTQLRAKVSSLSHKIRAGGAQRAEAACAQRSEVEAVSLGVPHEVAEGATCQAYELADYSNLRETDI
T1 sequence (P35368 whole entry): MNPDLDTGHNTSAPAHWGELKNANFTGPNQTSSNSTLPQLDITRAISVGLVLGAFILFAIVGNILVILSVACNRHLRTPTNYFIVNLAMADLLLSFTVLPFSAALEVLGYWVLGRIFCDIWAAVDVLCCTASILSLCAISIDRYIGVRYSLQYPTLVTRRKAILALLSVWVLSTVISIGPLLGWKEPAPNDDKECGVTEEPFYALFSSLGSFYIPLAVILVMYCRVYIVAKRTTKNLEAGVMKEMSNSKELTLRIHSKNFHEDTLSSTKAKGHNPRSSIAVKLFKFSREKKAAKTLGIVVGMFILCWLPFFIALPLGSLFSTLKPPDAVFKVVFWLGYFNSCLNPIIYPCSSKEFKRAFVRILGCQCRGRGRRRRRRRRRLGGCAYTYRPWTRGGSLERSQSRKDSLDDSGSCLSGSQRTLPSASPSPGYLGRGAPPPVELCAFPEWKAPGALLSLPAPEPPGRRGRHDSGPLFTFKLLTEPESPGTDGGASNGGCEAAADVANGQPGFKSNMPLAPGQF

[3] = target: Glutamate [NMDA] receptor; test: Displacement of [3H]25-6981 from N-methyl-D-aspartate glutamate receptor; format: protein-complex assay
[4] = target: T2, Alpha-1A adrenergic receptor (Homo sapiens, UniProt P35348); test: as §1
T2 sequence (P35348 whole entry): T1 sequence (P35348 whole entry)

Mus musculus = test: In vivo evaluation for sound induced seizures in DBA/2 mice on intraperitoneal administration of compound 30 minutes before testing; format: functional; conditions: ip
In short: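 Mice given the compound intraperitoneally, then tested in the standard sound-induced seizure assay. An ED50 in mg/kg was derived for protection.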

[5] = target: Glutamate receptor ionotropic, NMDA 2B (Rattus norvegicus, UniProt P35439+Q00960); test: Evaluated for in vitro inhibition of recombinant rat NR1C/2B receptor expressed in xenopus oocytes; format: cell-based, Oocyte
In short: (§2)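 Two-electrode voltage clamp on Xenopus oocytes expressing recombinant rat NMDA receptors, NR1C/2A or NR1C/2B subunit combination. Concentrations spanned 10 nM–[…]. Values are the geometric mean of three experiments.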

[6] = target: Glutamate receptor ionotropic, NMDA 2A (Rattus norvegicus, UniProt P35439+Q00959); test: Evaluated for in vitro inhibition of recombinant rat NR1C/2A receptor expressed in xenopus oocytes; format: cell-based, Oocyte; in short: as §2
Chain of Glutamate receptor ionotropic, NMDA 2A (Q00959 whole entry, one chain of several): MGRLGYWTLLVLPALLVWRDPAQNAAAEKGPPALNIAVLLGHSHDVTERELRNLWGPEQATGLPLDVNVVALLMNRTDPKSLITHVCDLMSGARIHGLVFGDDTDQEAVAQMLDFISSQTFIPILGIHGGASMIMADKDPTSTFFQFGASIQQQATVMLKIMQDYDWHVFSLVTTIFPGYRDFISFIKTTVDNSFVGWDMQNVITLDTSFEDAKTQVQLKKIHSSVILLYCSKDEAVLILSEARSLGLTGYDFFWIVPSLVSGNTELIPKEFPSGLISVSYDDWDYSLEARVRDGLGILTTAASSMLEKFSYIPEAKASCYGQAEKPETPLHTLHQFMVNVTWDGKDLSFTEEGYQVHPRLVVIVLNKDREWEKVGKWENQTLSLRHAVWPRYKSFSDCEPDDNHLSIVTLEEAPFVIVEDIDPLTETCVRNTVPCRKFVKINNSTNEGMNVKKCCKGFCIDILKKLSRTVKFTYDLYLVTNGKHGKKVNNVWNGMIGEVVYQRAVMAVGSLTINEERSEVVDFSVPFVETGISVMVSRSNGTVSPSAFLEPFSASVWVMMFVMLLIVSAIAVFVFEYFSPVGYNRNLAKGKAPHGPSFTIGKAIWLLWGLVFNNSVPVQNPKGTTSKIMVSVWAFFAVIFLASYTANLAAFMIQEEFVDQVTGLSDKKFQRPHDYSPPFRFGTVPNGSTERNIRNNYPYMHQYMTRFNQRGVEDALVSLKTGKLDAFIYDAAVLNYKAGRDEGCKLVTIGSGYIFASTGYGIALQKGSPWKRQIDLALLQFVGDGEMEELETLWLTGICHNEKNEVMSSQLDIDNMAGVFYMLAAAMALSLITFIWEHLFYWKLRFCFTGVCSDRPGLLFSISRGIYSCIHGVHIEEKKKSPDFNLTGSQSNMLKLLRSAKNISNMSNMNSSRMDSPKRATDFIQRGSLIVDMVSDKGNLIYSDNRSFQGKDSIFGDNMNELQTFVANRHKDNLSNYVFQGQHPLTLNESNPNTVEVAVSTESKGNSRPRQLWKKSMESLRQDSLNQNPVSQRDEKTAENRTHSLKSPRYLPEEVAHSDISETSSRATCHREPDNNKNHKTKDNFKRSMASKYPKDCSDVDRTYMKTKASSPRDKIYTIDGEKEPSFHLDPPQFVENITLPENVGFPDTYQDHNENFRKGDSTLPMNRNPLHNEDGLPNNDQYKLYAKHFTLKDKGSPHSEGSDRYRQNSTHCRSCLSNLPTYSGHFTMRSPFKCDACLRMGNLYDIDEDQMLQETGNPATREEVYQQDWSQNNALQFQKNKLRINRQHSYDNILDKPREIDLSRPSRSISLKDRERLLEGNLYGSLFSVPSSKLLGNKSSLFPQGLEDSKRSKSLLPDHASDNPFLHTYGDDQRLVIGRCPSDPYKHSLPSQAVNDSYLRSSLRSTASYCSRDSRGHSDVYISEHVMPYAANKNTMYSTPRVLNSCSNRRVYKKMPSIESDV

Chain of Glutamate receptor ionotropic, NMDA 2B (Q00960 whole entry, one chain of several): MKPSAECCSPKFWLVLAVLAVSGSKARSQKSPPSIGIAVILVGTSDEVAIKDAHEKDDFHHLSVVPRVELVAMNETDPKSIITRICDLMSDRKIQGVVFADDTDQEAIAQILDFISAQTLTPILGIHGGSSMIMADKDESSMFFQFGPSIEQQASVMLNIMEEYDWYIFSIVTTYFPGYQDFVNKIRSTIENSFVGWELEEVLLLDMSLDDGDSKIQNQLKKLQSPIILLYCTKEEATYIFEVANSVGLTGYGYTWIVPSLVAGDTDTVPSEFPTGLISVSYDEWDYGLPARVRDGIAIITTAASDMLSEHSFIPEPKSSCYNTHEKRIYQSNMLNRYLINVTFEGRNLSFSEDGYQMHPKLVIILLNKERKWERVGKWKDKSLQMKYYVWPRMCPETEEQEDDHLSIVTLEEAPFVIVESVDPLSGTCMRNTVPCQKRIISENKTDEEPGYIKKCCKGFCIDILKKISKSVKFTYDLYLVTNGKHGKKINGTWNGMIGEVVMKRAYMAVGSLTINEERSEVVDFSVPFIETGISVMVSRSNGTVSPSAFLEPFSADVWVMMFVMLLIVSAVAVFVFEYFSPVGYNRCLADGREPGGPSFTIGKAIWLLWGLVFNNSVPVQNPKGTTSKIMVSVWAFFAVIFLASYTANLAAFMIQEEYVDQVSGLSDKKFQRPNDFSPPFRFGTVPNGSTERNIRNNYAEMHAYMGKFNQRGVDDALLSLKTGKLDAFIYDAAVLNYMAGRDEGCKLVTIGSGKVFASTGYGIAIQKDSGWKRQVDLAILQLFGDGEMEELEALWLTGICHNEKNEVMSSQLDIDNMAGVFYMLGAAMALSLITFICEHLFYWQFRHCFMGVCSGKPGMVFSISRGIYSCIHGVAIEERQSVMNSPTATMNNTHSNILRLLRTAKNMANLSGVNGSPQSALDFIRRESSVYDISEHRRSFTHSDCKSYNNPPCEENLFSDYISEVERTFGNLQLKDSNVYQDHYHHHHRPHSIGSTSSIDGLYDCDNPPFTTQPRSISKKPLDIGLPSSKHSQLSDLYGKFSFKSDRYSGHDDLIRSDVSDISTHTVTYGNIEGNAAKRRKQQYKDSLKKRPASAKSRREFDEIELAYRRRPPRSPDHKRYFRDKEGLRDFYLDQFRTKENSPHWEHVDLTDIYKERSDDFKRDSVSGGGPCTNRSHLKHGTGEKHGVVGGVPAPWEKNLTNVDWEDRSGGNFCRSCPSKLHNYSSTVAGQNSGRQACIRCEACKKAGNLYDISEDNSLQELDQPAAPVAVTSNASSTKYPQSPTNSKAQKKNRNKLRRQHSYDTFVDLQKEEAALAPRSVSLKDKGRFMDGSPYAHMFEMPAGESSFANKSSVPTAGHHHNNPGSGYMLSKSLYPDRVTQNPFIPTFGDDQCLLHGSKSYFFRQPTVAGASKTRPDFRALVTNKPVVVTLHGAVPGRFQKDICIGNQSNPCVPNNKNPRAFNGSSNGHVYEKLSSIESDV

Row | Selectivity ratio [1] | Ki [2] [nM] | pKi [3] | pKi [4] | pIC50 [5] | pIC50 [6] | SMILES | ED50 (Mus musculus) [mg/kg]
1 | 32 | 180 | 8.25 |  |  |  | C[C@@H](CN1CCC(Cc2ccccc2)CC1)[C@@H](O)c1ccc(O)cc1 | 
2 | 27 | 91.5 | 8.47 |  |  |  | CC(Cc1ccc(O)cc1)CN1CCC(Cc2ccccc2)CC1 (stereo not given) | 
3 |  |  | 8.12 | 5.14 |  |  | Cc1ccc(CC2(O)CCN(C[C@@H](O)Cc3ccc(O)cc3)CC2)cc1 | 25
4 | 789 | 5915 | 8.12 |  |  |  | Cc1ccc(CC2(O)CCN(CC(O)Cc3ccc(O)cc3)CC2)cc1 (stereo not given) | 
5 | 27 | 610 | 7.65 |  |  |  | O=C(Cc1ccc(O)cc1)CN1CCC(Cc2ccccc2)CC1 | 
6 | 216 | 2439 |  |  |  |  | Oc1ccc(CC(O)CN2CCC(O)(Cc3ccc(Br)cc3)CC2)cc1 (stereo not given) | 
7 | 15 | 305 |  |  |  |  | COC(Cc1ccc(O)cc1)CN1CCC(Cc2ccccc2)CC1 (stereo not given) | 
8 |  |  | 8.31 | 5.14 | 7.72 | < 5.00 | Cc1ccc(CC2(O)CCN(C[C@H](O)Cc3ccc(O)cc3)CC2)cc1 | 10
9 | 374 | 5610 | 7.82 |  |  |  | Oc1ccc(CC(O)CN2CCC(O)(Cc3ccc(Cl)cc3)CC2)cc1 (stereo not given) | 
10 | 6 | 24.4 | 8.42 |  |  |  | Oc1ccc(C(O)CCN2CCC(Cc3ccccc3)CC2)cc1 (stereo not given) | 
11 | 200 | 4512 | 7.65 |  |  |  | Oc1ccc(CC(O)CN2CCC(O)(Cc3ccccc3)CC2)cc1 (stereo not given) | 
12 | 80 | 305 |  |  |  |  | Oc1ccc(CC(O)CN2CCC(Cc3ccccc3)CC2)cc1 (stereo not given) | 

From ChEMBL document CHEMBL1133913, “Discovery of (R)-1-[2-hydroxy-3-(4-hydroxy-phenyl)-propyl]-4-(4-methyl-benzyl)-piperidin-4-ol: a novel NR1/2B subtype selective NMDA receptor antagonist” (Bioorg Med Chem Lett, 2001)
